What is called apparent Kd is the concentration giving half-maximal binding under the conditions of the assay.

The series has as its system MS2 coat protein. The series is described as follows: apparent Kd, MS2 coat protein; higher = weaker binding; RNA-MaP array; FMN 200 µM where present. An outline of the steps:
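The apparent Kd is the median of filtered binding-curve fits, one per cluster, to green signal normalised to red-channel RNA signal and control-cluster median Fmax. The clusters were on Illumina sequencing chips, and stalled E. coli RNA polymerase had transcribed the designs on them. Titration used SNAP-549-labelled MS2 coat protein from 0.7 or 1.5 nM, doubling to 3 µM, without and then with constant ligand, in 100 mM Tris-HCl pH 7.5, 80 mM KCl, 4 mM MgCl2, BSA, DTT, yeast tRNA and Tween-20.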

[1] abbreviates: designed as: ON switch for flavin mononucleotide, no ligand.
The mark [2] stands for this setting: ligand present: flavin mononucleotide, designed as: ON switch for flavin mononucleotide.
Setting [3] is: designed as: OFF switch for flavin mononucleotide, no ligand.
The mark [4] stands for this setting: ligand present: flavin mononucleotide, designed as: OFF switch for flavin mononucleotide.

“UGGUCAUGAUCAGGAUAUUAACAUGGGCUACAUUAAGAAGGGAUAGUGAGAUACGAACAUGAGGAUCACCCAUGUUGUGUUGUU”: the “apparent Kd” value reads like this: under setting [1], 0.0268 µM; under setting [2], 0.0212 µM.
Take “AUAGCAACAUGAGGAUCACCCAUGUAGGAUAUCGCUAUUGUAAUCAUGAAACAUGAUUACAAUAGCGAGAAGGACAUAUGCUAC”: the “apparent Kd” value by setting is: under setting [3], 0.00933 µM; under setting [4], 0.011 µM.
Consider “GUGCCUUGGGAGAAGGCCCAAUGCAAAGCAUAGGGAGGAUAUCCAUAUAAUAAAUAAACAUGAGGAUCACCCAUGUGGCACAAA”, for which the “apparent Kd” value runs as follows: under setting [1], 0.0194 µM; under setting [2], 0.012 µM.
Turning to “GGAUAGGACAGAGGAUAUACGUGCUAGAGAUACUAGCAAAAUUGCCUCACAUGAGGAUCACCCAUGUAGAAGGCUGUCCUAUCG”, the “apparent Kd” value runs as follows: under setting [3], 0.00772 µM; under setting [4], 0.134 µM.
In the case of “UGGUACAUGGGAGGAUAUCGUGUAGACACAUGAGGAUCACCCAUGUCGAUGGAGACAUCGGAGAUCGAGAAGGCCCAUGUACCU”, the “apparent Kd” value by setting is: under setting [1], 0.0846 µM; under setting [2], 0.00881 µM.
In the case of “GUACUACAUGAGGAUCACCCAUGUACAAAGGUACGAGGAUAUGCAUGUACGAAAGUAUAUGCAGAAGGCGUAGUAC”, the “apparent Kd” value came to 0.0258 µM under setting [1] and 0.0217 µM under setting [2].
Turning to “GGGCCGUUGCAGAAGGCCGGCGGGCUUGGCGCCGGAGGAUAUGCAUGUGCACAUGAGGAUCACCCAUGUGCCAGCCCGGAGGGA”, the “apparent Kd” value is, setting by setting: under setting [1], 0.00656 µM; under setting [2], 0.0059 µM.
Consider “GUGUACUGAGGAUAUGCUGGAAUCUAGCGAAGCUAGGUUCCACAUGAGGAUCACCCAUGUAGAAGGCGGUACAC”, for which the “apparent Kd” value by setting is: under setting [3], 0.0342 µM; under setting [4], 0.0137 µM.
Regarding “CUACCUUAUGAGAAGGCGGUCAUGAAACAUGAUCGAGGAUAUCAUGUAAACAUGAGGAUCACCCAUGUAUGGGUAUUAUGGUAA”, the “apparent Kd” value was determined as 0.226 µM under setting [1] and 0.0288 µM under setting [2].
Turning to “CCCGCUGCUGUGAGGAUAUGCCUGUGGGUGCGUGGGUAGAAGGCACAUGAGGAUCACCCAUGUCCUGCGGCUCC”, the “apparent Kd” value reads like this: under setting [3], 0.366 µM; under setting [4], 0.244 µM.
For “GGUCUUCAAGUCAGGAUAUCGUCUAAUCGAUCUAACGAGAAGGGACAUGAGGAUCACCCAUGUCGUCUCAUCAG”, the “apparent Kd” value runs as follows: under setting [3], 0.0191 µM; under setting [4], 0.0285 µM.
With “GCCAUCGCAUGAGGAUAUGCUCCCGUUUCGGGAGCAGAAGGCAUGUAAUAAGACAUGAGGAUCACCCAUGUAGUUAAGAUGGCA”, the “apparent Kd” value is 0.00736 µM under setting [1] and 0.00532 µM under setting [2].
For “AACAGGUCAGGAUAUACAUGAGGAUCACCCAUGUAACAAGCGGAGGCGACUUCUCAAGGUAGAAGGGAUCUCCG”, the “apparent Kd” value was 0.0198 µM under setting [3] and 0.0189 µM under setting [4].
For “GUAGCAUACCAAGGAUAUUCAUAUAAUAAGUAAACAUGAGGAUCACCCAUGUAGCGAGAGCCUUGGGAGAAGGUGGAAUGCUAC”, the “apparent Kd” value under setting [1] stood at 0.0587 µM and the “apparent Kd” value under setting [2] amounted to 0.0467 µM.
On to “AAGUAUAGAGGAUAUAGUAGUUACAACAUGAGGAUCACCCAUGUUCUUCAUAACGUAGUUCUAGAAGGCUGAUAAA”, for which the “apparent Kd” value worked out at 0.183 µM under setting [3] and 0.271 µM under setting [4].
For the sequence “AAGUCUGGACGAGGAUAUCAGCUGUAACUGGCGUCAACAUGAGGAUCACCCAUGUUGCUAUAGGGUGAGAAGGCGUUUGGGCAA”, the “apparent Kd” value runs as follows: under setting [1], 0.0241 µM; under setting [2], 0.0195 µM.
As for “UCGUACUAGGGAGGAUAUGGGAAGAUACAUGAGGAUCACCCAUGUUUAAGAAUGCCGAGAGGCAACUAGAAGGCCCUAGUACCU”, the “apparent Kd” value runs as follows: under setting [1], 0.391 µM; under setting [2], 0.0191 µM.
For the sequence “UCUACAUAAAUUCAUCAAUACAGAAAGGAUAUGAGAUACAUGAGGAUCACCCAUGUGCAUGGGAAUUAGAAGGUUCAAUUAACU”, the “apparent Kd” value under setting [3] was determined as 0.0985 µM and the “apparent Kd” value under setting [4] worked out at 0.0672 µM.
“UGUCGGAGCAGAGGAUAUUACAUGAGGAUCACCCAUGUAUGAACCAAUAGCUGGAGACAGCAAUGUAAGAAGGCUGCUCCGACA”: the “apparent Kd” value under setting [3] was determined as 0.0122 µM and the “apparent Kd” value under setting [4] was found to be 0.171 µM.
Turning to “UUGUACGUCGUAGGAUAUGUAGGAUAUUCCUACAUGAGGAUCACCCAUGUUGACAUGGAAGAAGGACAGAAGGACGAUGUCCAU”, the “apparent Kd” value under setting [1] came out at 0.429 µM and the “apparent Kd” value under setting [2] came out at 0.00783 µM.
Consider “GACGAGGGAGGAUAUGCACGAGGGAUAUCUGACAUGCCUAUACAUGAGGAUCACCCAUGUAGAAGGCCCAGAUA”, for which the “apparent Kd” value amounted to 0.0106 µM under setting [3] and 0.0131 µM under setting [4].
Regarding “ACAUCGUGAGACAUGAGGAUCACCCAUGUGUGAUAGUGGGCACAGGAUAUCCAAAUUUGGAAUUUGGAGAAGGGUGAUCGUUAA”, the “apparent Kd” value by setting is: under setting [1], 0.0721 µM; under setting [2], 0.0686 µM.
As to “GCACAUGAUACAGGAUAUGUUUUUUAAUUUAUUAUGAGUUAUAUAUUAUUUACAGAAGGGUAUACAUGAGGAUCACCCAUGUGC”, the “apparent Kd” value reads like this: under setting [3], 0.0409 µM; under setting [4], 0.0314 µM.
For the sequence “UUAUGUGGCGUAGGAUAUCAUUAGAUUUGUAAUUUAAUUGUAAUUUCCAUAUGAGAAGGACGUAUACAUGAGGAUCACCCAUGU”, the “apparent Kd” value stood at 0.0148 µM under setting [3] and 0.0177 µM under setting [4].
As for “AAAAAACAUGAGGAUCACCCAUGUGAGGAUAUCACUAGUCAGUCCUCGGAGUGAGUUCUGAGAAGGCACAUAAA”, the “apparent Kd” value by setting is: under setting [3], 0.118 µM; under setting [4], 0.106 µM.
For “GUCAGCUCGUCAGGAUAUACGUCACUGCGUCAGCAGUGUGGUAAGAUCACAUGAGGAUCACCCAUGUAGAAGGGACGAGCUGAU” the same measures were 0.0141 µM and 0.291 µM.
Regarding “AAUAACAGAGGAUAUACUAUUUUAUGUGUUUAUUGUUUUAAACAUGAGGAUCACCCAUGUAGAAGGCUGAAUGA”, the “apparent Kd” value amounted to 0.0376 µM under setting [3] and 0.0544 µM under setting [4].
With “GCAAGAAUAGGAUAUACACCGUGUCAGCUUUUAUAUAUCGCACAUGAGGAUCACCCAUGUAGAAGGGUUCUCUG”, the “apparent Kd” value under setting [3] amounted to 0.42 µM and the “apparent Kd” value under setting [4] was 0.353 µM.
Take “AUAUAUAUAAGGUAGGAUAUACUAAAGUAAACAUGAGGAUCACCCAUGUAAAGAAAGAAACUCAUGUAGAAGGACCAUAUAUAUAU”: the “apparent Kd” value is, setting by setting: under setting [1], 0.171 µM; under setting [2], 0.0365 µM.
On to “CUAAUGUGAGGAUAUGGUGUUGAUCGCAGGAAGGAGAUGCUCCAGAAGGCACAUGAGGAUCACCCAUGUAGUGA”, for which the “apparent Kd” value under setting [3] came to 0.0705 µM and the “apparent Kd” value under setting [4] was determined as 0.0367 µM.
As for “CCGAUGGUAUACUAGGAUAUGGGCGCCCUUACAUGAGGAUCACCCAUGUUUACACAAAUCCGCGGCCAGAAGGAGUUCAUGGGAG”, the “apparent Kd” value worked out at 0.184 µM under setting [1] and 0.133 µM under setting [2].
As for “AUUAUUGACGUAGGAUAUUCUUACAUGAGGAUCACCCAUGUUAUUUGGGAACUAGGAAUAUUUUAGAAGAAGGACGUUGUUAAA”, the “apparent Kd” value under setting [1] is 0.23 µM and the “apparent Kd” value under setting [2] turned out to be 0.173 µM.
For “GCCGGGUAGGCAGGAUAUCCUCGCGCAAACACAUGAGGAUCACCCAUGUACACAAAACGUGAUAUGGAGAAGGGCCAACCCACG”, in that order: 0.0241 µM and 0.0058 µM.
On to “GUGAAGUAAGGAUAUACAUGAGGAUCACCCAUGUGGAGGAAGGUGAUGGGAGUAGGUAGUAGAAGGUACGAGGA”, for which the “apparent Kd” value runs as follows: under setting [3], 0.14 µM; under setting [4], 0.128 µM.
With “AAGAAAGUUUACGAGGAUAUGUUCCGCAUAACAUGAGGAUCACCCAUGUGAACAAGAAAGGCGACGCAGAAGGCGUGAGCAAAGA”, the “apparent Kd” value by setting is: under setting [1], 0.359 µM; under setting [2], 0.0432 µM.
Turning to “UAUUAGCUAGGAUAUACAUGAGGAUCACCCAUGUCACGGGUCCACUUGUCCUAUGCGUGUAGAAGGAGCGACCC”, the “apparent Kd” value was 0.0225 µM under setting [3] and 0.0258 µM under setting [4].
In the case of “ACUAAUUAGUGAGGAUAUACAUAAUUUAUAACUGUAGAAGGCACAAACCUCAAGACAUGAGGAUCACCCAUGUGGUAUAUAGAU”, the “apparent Kd” value by setting is: under setting [3], 0.169 µM; under setting [4], 0.388 µM.
For “GUAGCAACAUGAGGAUCACCCAUGUAGGAUAUCGCUAUUGUAAUCAUGAAACAUGAUUACAAUAGCGAGAAGGACAUAUGCUAA”, the “apparent Kd” value under setting [3] is 0.00833 µM and the “apparent Kd” value under setting [4] worked out at 0.0107 µM.
As to “AAAAAACAUGAGGAUCACCCAUGUCAAAAGACAUGAGGAUAUGUACAGACUUCGGUCUGUACAGAAGGCAUGAAAA”, the “apparent Kd” value runs as follows: under setting [1], 0.489 µM; under setting [2], 0.0436 µM.
Take “UUUUAGCAAGGAUAUACAUUUUUUUUAUUAUCCUCAUUAUUACAUGAGGAUCACCCAUGUAGAAGGUGCAUUUU”: the “apparent Kd” value amounted to 0.0759 µM under setting [3] and 0.0815 µM under setting [4].
As to “UUUUUAUGAGAGAAGGAGGACUUCAUGAGGAUCACCCAUGUGUUAGUACUUAGGAUAUUUAAUAACAUGAGGAUCACCCAUGUC”, the “apparent Kd” value was 0.0511 µM under setting [1] and 0.0486 µM under setting [2].
As to “AAAGUGUCAGGAUAUUGUUAGUUUAGUUGUUUGUAUUAGUUCGAGAAGGGACAUGAGGAUCACCCAUGUUGAAA”, the “apparent Kd” value runs as follows: under setting [3], 0.034 µM; under setting [4], 0.0329 µM.
Turning to “AUACAUGAGGAUCACCCAUGUAAUUAAUUAAUUAAUAAGAUCUAGGAUAUCAGCUCGAUUAGAGCUGAGAAGGAGAUCACAUGU”, the “apparent Kd” value runs as follows: under setting [1], 0.0242 µM; under setting [2], 0.0146 µM.
As to “GCCUCACAUGAGGAUCACCCAUGUCAGGAUAUAGGAGGCAGUAGAUAUCCUACCGCCGCUAGAAGGGACUGGCA”, the “apparent Kd” value was 0.0491 µM under setting [3] and 0.131 µM under setting [4].
For “GUCAGCUCGUGAGGAUAUACAACACUGCUUCGGCAGUGUAAUAAGAUCACAUGAGGAUCACCCAUGUAGAAGGCACGAGCUGAU”, in that order: 0.012 µM and 0.25 µM.
For “GCCUCAGAAUUAAUUGUGAGAGGCAGAAGGCUAUAUCUCGUGGUAAACAUGAGGAUCACCCAUGUAGAGGAUAUGCUAUUACAG” the same measures were 0.00825 µM and 0.00999 µM.
On to “GUAGGCGACCAGAAGGGUGACAUGAGGAUCACCCAUGUAGAUGUGUUCCCGCUUGGGAGCCGUCCACAGGAUAUGGUUGCUUAG”, for which the “apparent Kd” value runs as follows: under setting [1], 0.0665 µM; under setting [2], 0.0425 µM.
For the sequence “AACAGCUCGUCAGGAUAUAUUUUCCUUUUAUGUAUUUAUGUACAUGAGGAUCACCCAUGUUGUUUGUAGAAGGGACGAGCUGAA”, the “apparent Kd” value runs as follows: under setting [3], 0.0275 µM; under setting [4], 0.0357 µM.
